# Compound activity: PubChem BioAssay, several laboratories
# Yeast life ext – extends the lifespan of yeast | S. cerevisiae growth with nicotinamide, OD615; deaD strain in restrictive glucose medium | inhibition of the nicotinamide effect, % at 10 µM | actives 0.68% (n = 130,000) | AID 775;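 active = inhibition above a set limit, placed 3 SD over the median of all compounds, cut at about 26% in these data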;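 also: 0% = nicotinamide-treated wells and 100% = cells grown without nicotinamide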
#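 System: Modified budding yeast, DeaD strain | Buffer or medium: Restrictive glucose medium | Also added: 1.5 mM nicotinamide | Doses: 10 µM single point, 0.25% DMSO | Schedule: 48 h compound exposure at 30 °C, humidified | Detection: Absorbance at 615 nm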
# sdo1 growth – restores growth of sdo1-depleted yeast | AID 817 | z-score at 10 µM | actives 0.21% (n = 140,000) | S. cerevisiae sdo1-depleted JHY4D growth rescue, OD600 30 h; stronger effect = higher value; pdr5 snq2 efflux-pump mutant strain;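 active = z-score above 3 at both the 24 hr and the 30 hr optical density reads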;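 also: z-score against mean and SD of all compound wells on the same plate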
# BB579 growth dn – reduces growth of yeast BB579 in restrictive medium; S. cerevisiae BB579 growth, OD615, 48 h; inhibition, % at 10 µM; actives 0.51% (n = 140,000); AID 804;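 active = inhibition above a set limit, 3 SD over the mean compound inhibition, cut at about 44% in these data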
#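 System: Saccharomyces cerevisiae DeaD strain BB579, replicative lifespan model yeast | Buffer or medium: Restrictive glucose-based CSMM-D medium | Times: 4 h preincubation and 48 h exposure at 30 °C | Detection: OD615 turbidity measurement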
# sEH act – increases human soluble epoxide hydrolase activity; P34913; purified human sEH enzymatic activity, activator screen; AID 717; actives 0.04% (n = 91,000); activation, % at 2 µM; in the data active = activation above about 37%
# Target sequence (P34913 whole entry, looked up): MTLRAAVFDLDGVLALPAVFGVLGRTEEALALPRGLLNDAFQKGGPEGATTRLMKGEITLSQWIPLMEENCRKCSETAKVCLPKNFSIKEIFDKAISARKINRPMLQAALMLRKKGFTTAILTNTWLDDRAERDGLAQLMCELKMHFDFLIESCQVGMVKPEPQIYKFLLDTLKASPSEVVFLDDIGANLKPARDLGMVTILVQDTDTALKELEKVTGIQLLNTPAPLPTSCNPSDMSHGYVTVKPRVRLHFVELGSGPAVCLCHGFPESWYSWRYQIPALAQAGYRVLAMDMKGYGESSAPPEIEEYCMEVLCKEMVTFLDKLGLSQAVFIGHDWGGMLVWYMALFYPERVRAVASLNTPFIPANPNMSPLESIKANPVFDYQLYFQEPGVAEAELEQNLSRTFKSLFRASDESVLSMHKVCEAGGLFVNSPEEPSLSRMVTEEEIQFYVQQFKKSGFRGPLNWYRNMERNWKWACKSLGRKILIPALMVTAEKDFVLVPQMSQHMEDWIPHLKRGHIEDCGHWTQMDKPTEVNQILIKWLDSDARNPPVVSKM
# sEH inhibitor – inhibitors of human soluble epoxide hydrolase. P34913. recombinant human sEH enzymatic activity assay. inhibition, % at 2 µM. actives 0.34% (n = 91,000). AID 707; in the data active = inhibition above about 80%
# Measles CPE – protection of cells from measles virus | Measles virus-infected cells, CPE protection, absorbance | actives 1.5% (n = 140,000) | protection (pct of control), % at 4 µM | AID 841; in the data active = protection mostly above about 24%, no sharp cut-off; inactive = mostly below about 26%
# Active calls of the source: *; . = no result given. This is a sample that favours compounds with a hit; in the whole collection about 3% have one here.
SMILES,Yeast life ext,sdo1 growth,BB579 growth dn,sEH act,sEH inhibitor,Measles CPE
O=C(CCc1ccccc1)Nc1ccc(NC(=O)c2ccco2)cc1,-6.2,0.27,-19.7,6.0,-5.6,0.2
N#CC(C#N)=Cc1cc2ccccc2nc1N1CCCCC1,35.8*,-1.78,-24.4,.,.,3.4
Cc1cc(C)c2c(N=NN(C)C)[nH]nc2n1,-8.1,-0.52,72.6*,15.1,-11.9,9.9
Cc1ccc(S(=O)(=O)CC#CCOC(=O)c2ccc([N+](=O)[O-])cc2)cc1,55.1,-2.5,-32.5,0.6,-0.9,2.7
CCOC(=O)c1c(-c2ccc(F)cc2)csc1NC(=O)c1c(-c2ccccc2)noc1C,5.9,0.99,-28.1,.,.,67.0*
COc1ccc(C(=O)C/C(=C\C(=O)c2ccc(C)cc2)c2ccccc2)cc1,33.2*,-0.14,-23.0,5.3,-5.4,0.1
COc1cccc2c(=O)n(CC(=O)Nc3ccccc3)ccc12,-4.0,0.44,6.2,7.4,-8.5,90.2*
O=C(Oc1ccc(=O)n(-c2ccccc2)n1)c1ccccc1,35.9*,0.09,-52.2,-4.9,10.3,0.1
O=C(CSc1nc2cc(Cl)ccc2s1)N1CCN(C(=O)c2ccco2)CC1,-12.8,0.21,-26.5,7.2,-7.0,61.3*
Cc1csc(NC(=O)Cc2coc3cc(C)c(C(C)C)cc23)n1,-17.6,-2.45,82.7*,16.2,-16.3,55.1
N#C/C(=C\c1cccs1)c1nc2ccccc2[nH]1,-1.5,-1.73,-6.7,.,.,17.0
CCC(CC)NC(=O)COC(=O)c1ccc(OCC(=O)Nc2ccccc2OC)c(OC)c1,-9.1,2.07,2.4,-83.0,83.3*,13.6
Cc1cc(C)cc(NC(=O)CSc2nc3c(c(=O)[nH]2)CN(Cc2ccc(F)cc2)CC3)c1,8.0,0.65,-18.5,.,.,10.2
Cc1sc2nc(-c3cccnc3)nc(Cl)c2c1-c1ccccc1,0.6,-0.97,18.0,.,.,25.1
CCCNC(=O)COC(=O)c1ccc(OCC(=O)Nc2ccccc2OC)c(OC)c1,-10.7,2.17,-20.9,-31.9,32.5,2.7
O=C(OCC(=O)C12CC3CC(CC(C3)C1)C2)c1cccnc1Cl,7.1,-0.63,-35.7,.,.,5.7
COCCn1c(SCC(=O)N2CCc3ccccc3C2)nc2ccccc2c1=O,-0.6,-0.53,-14.1,.,.,32.4*
CCOc1ccc(/C=N/Nc2ccc(C(F)(F)F)cc2[N+](=O)[O-])cc1O,-0.3,-1.18,-39.3,.,.,32.1*
COc1ccc(N2C(=O)[C@@H]3Cc4ccccc4CN3C2=O)cc1,-5.6,0.48,-0.6,6.4,-4.3,31.5*
COc1ccc(C(=O)NCC(=O)OCC(=O)c2ccc3c(c2)OCCO3)cc1,-6.2,0.68,-14.3,6.1,-4.7,10.9
CCCCN(CCCNC(=O)c1ccc2nc(N3CCOCC3)sc2c1)Cc1ccccc1,-14.8,-1.21,14.9,-21.0,20.0,1.8
CCC(Sc1nc2ccccc2s1)C(=O)Nc1nnc(C)s1 (stereo not drawn),-10.6,-1.2,15.7,1.7,-3.3,11.9
O=C(c1cc2c(s1)CCCC2)N1CCN(S(=O)(=O)c2ccccc2C(F)(F)F)CC1,-0.3,-0.68,-10.1,.,.,5.6
COc1ccc(CC(=O)O/N=C(\N)Cc2cccc3ccccc23)cc1OC,-2.1,-1.33,-30.7,.,.,3.9
Cc1cccc(N2C(=O)/C(=C\c3ccc(OC(F)F)cc3)c3ccccc3C2=O)c1,47.2*,-0.99,-26.6,.,.,15.0
SMILES,Yeast life ext,sdo1 growth,BB579 growth dn,sEH act,sEH inhibitor,Measles CPE
Cc1nc(SCC(=O)Nc2c(C)nn(C)c2C)c2cnn(-c3ccccc3)c2n1,-10.1,0.49,-17.6,3.3,-1.6,48.1*
O=C(CSc1nc2ccccc2[nH]1)NCC1CCCO1 (stereo not drawn),1.5,0.45,-20.0,.,.,10.7
CC1(C)CC(=O)c2cnc(NCC3CCCO3)nc2C1 (stereo not drawn),-4.1,-0.4,1.6,-10.0,9.2,29.7*
O=C(CSc1nnc(-c2cccnc2)o1)Oc1ccccc1,-19.1,0.42,-30.8,14.9,-14.7,43.9*
CC1(C)Cc2ccccc2-c2nnc(SCC(=O)Nc3ccc4c(c3)OCO4)n21,80.6*,1.53,19.4,9.7,-10.8,21.2
O=c1oc2ccc(Cl)cc2cc1-c1nnc(Nc2cccc(C(F)(F)F)c2)s1,6.4,0.06,-48.6,.,.,22.6
COc1cccc(NC(=O)c2ccc(-n3cccn3)nc2)c1,-6.6,1.34,-25.0,-24.9,27.0,13.1
O=C(Oc1coc(CSc2ncccn2)cc1=O)c1ccc(Br)o1,38.1*,-0.22,-5.8,.,.,25.6
Cc1nn(CCC(N)=S)c2nc(-c3cccs3)cc(C(F)(F)F)c12,-2.5,-0.89,-33.3,.,.,26.0
O=C(N/N=C/c1c[nH]c2ccc(Br)cc12)c1ccncc1,3.8,-0.29,-29.5,.,.,28.8*
Cc1ccc(C)c(N2CCN(c3nnnn3-c3ccccc3)CC2)c1,-6.0,-0.88,-34.7,-7.7,10.5,5.6
CCOc1ccc(C2NC(=O)NC(C)=C2C(=O)OC)cc1C (stereo not drawn),-4.6,0.41,-34.7,-9.3,12.1,15.9
Clc1ccc(CSc2ncnc3nc[nH]c23)cc1,-3.8,0.1,9.5,.,.,6.1
CC(=O)C1=C(O)CCC1=NCCc1ccccc1,-11.9,-0.22,-29.3,-9.6,11.4,28.8*
O=C(/C=C/c1ccc(Cl)cc1)NCc1ccco1,-7.3,-0.87,10.9,.,.,18.5*
O=C(NCCSCc1ccco1)Nc1cccc(Cl)c1,-16.1,-0.14,-24.0,-80.5,80.5*,4.6
Cc1c(Br)c([N+](=O)[O-])nn1C(C)C(=O)Nc1c(C)n(C)n(-c2ccccc2)c1=O (stereo not drawn),-1.6,0.46,-21.2,7.9,-5.4,3.9
O=C(Nc1nc2c(s1)CCCC2)c1cccs1,-10.5,-1.17,-8.9,11.7,-12.0,6.1
CCOc1ccc(N2C(=O)C(Cl)=C(Nc3ccccc3O)C2=O)cc1,-0.9,-0.07,-22.2,2.2,-4.2,22.6
O=C(Nc1cccc(F)c1)NC1CCCCC1,-9.6,0.61,-18.8,-88.4,88.4*,20.8
COc1cc(CNc2ccc(C(=O)O)cc2)cc(Br)c1OCC(=O)NC(C)(C)C,0.1,1.04,-35.9,.,.,35.5*
Cc1ccc(NC(=O)c2ccc(CSc3nnc(-c4ccncc4)n3C)cc2)c(C)c1,-5.6,0.35,-7.0,0.3,-1.5,99.9*
COC(=O)COC(=O)c1ccc(-n2nnnc2SC)cc1,-16.7,0.58,-27.5,5.1,-4.8,53.7*
